Legend:
[1] = Toxicity in ovariectomized-induced C57BL/6 mouse model of osteoporosis assessed as effect on body weight at 30 mg/kg, sc administered 6 days per week for 70 days using MC/EtOH formulation measured post last dose; type: organism-based; settings: in vivo
How it was run: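 Female C57BL/6 mice, 63-70 days old, ovariectomized under isoflurane (sham-operated controls), randomized by weight into groups of 8. Treated SC in 0.1 mL MC:EtOH (92:8) over 70 days; sham and OVX controls received vehicle alone. Mice weighed at the end of the protocol before necropsy.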

[2] = Toxicity in nu/nu Br athymic mouse xenografted with human […]-stimulated MCF7 cells assessed as effect on liver weight at 30 mg/kg, sc administered 6 days per week […] using MC/EtOH formulation measured 3 hrs post-last dose; type: organism-based; settings: in vivo
How it was run: (§1)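 MCF-7 cells (grown in DME-F12 with 5% FBS and 1 nM estradiol) inoculated SC at 4.1 x 10^6 cells in 30% Matrigel into both flanks of bilaterally ovariectomized nude mice, three days after surgery; E2S 50 µg/mouse SC three times weekly. Test agent SC 6 days/week in 0.1 mL MC:EtOH (92:8) for 28 days; vehicle-only controls. Mice weighed and killed 3 h after last dose; livers removed.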

[3] = Plasma concentration in Balb/c mouse at 30 mg/kg, po administered via gavage as single dose using MC/EtOH formulation measured after 7 hrs by LC-MS/MS analysis; type: ADME, organism-based
How it was run: (§2)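 Female Balb/c mice, fasted 8 h with free water, given a single dose in 0.1 mL vehicle: EO-33 dissolved in EtOH, then aqueous 0.4% methylcellulose added to a final 8% EtOH. Sacrificed under isoflurane at 1, 3, 7, 12 and 24 h (2–3 mice/group). Cardiac blood collected into K-EDTA and plasma stored at −80 °C. LC-MS/MS on 100 µL plasma. AUC0-24h taken from the five time points.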

[4] = Plasma concentration in Balb/c mouse at 10 mg/kg, sc administered as single dose using MC/EtOH formulation measured after 3 hrs by LC-MS/MS analysis; type: ADME, organism-based; how it was run: as §2
[5] = Plasma concentration in Balb/c mouse at 30 mg/kg, po administered via gavage as single dose using MC/EtOH formulation measured after 12 hrs by LC-MS/MS analysis; type: ADME, organism-based; how it was run: as §2
Mus musculus [6] = experiment: Osteogenic activity in ovariectomized-induced C57BL/6 mouse model of osteoporosis assessed as recovery of tibia calcium content at 30 mg/kg, sc administered 6 days per week for 70 days using MC/EtOH formulation by Triple Quad ICP-MS analysis relative to control; type: functional
How it was run: (§3)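 Female C57BL/6 mice (63–70 days) ovariectomized under isoflurane; sham controls kept. 8/group, dosed SC in 0.1 mL MC:EtOH (92:8) for 70 days. Tibias excised and weighed (mg/g body weight). Calcium measured by ICP-MS after calcination at 600 °C for 6 h and HNO3 microwave digestion; expressed as mg/g tibia.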

Mus musculus [7] = experiment: In vivo inhibition of STS in ovariectomized Balb/c mouse assessed as reduction in E1S-stimulated uterus weight at 30 mg/kg, sc administered once daily starting from day 2 to day 10 using MC/EtOH formulation and E1S addition on day 5 to 10 measured on day 11 relative to control; type: functional
How it was run: (§4)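 Female Balb/c mice (15–20 g) ovariectomized under isoflurane, 5/group. Inhibitor given SC in 0.1 mL MC:EtOH (92:8) on days 2–10. E1S (2 µg/mouse, BID) or E1 (0.06 µg/mouse, ID) given SC on days 5–10. Vehicle controls included. Uterus dissected and weighed on day 11. Means ± SEM.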

[8] = AUC (0 to 24 hrs) in Balb/c mouse at 30 mg/kg, sc administered as single dose using MC/EtOH formulation by LC-MS/MS analysis; type: ADME, organism-based; parameters: dose 30 mg/kg, time < 24 hr, route subcutaneous; settings: in vivo; how it was run: as §2
Mus musculus [9] = experiment: Osteogenic activity in ovariectomized-induced C57BL/6 mouse model of osteoporosis assessed as recovery of tibia weight at 30 mg/kg, sc administered 6 days per week for 70 days using MC/EtOH formulation relative to control; type: functional; how it was run: as §3
[10] = Toxicity in nu/nu Br athymic mouse xenografted with human […] MCF7 cells assessed as effect on body weight at 30 mg/kg, sc administered 6 days per week for […] using MC/EtOH formulation measured 3 hrs post-last dose; type: organism-based; settings: in vivo; how it was run: as §1
[11] = AUC (0 to 24 hrs) in Balb/c mouse assessed as (4-(((furan-2-ylmethyl)((5-methylthiophen-2-yl)methyl)amino)methyl)phenyl)(7-hydroxy-3,4-dihydroisoquinolin-2(1H)-yl)methanone level at 30 mg/kg, po administered via gavage as single dose using MC/EtOH formulation by LC-MS/MS analysis; type: ADME, organism-based; parameters: dose 30 mg/kg, time < 24 hr, route oral; settings: in vivo
Mus musculus [12] = experiment: Estrogenic activity in ovariectomized Balb/c mouse assessed as stimulation of uterine weight at 30 mg/kg, sc administered once daily from day 2 to 10 using MC/EtOH formulation measured on day 11; type: organism-based; settings: in vivo; how it was run: as §4
[13] = AUC (0 to 24 hrs) in Balb/c mouse assessed as (4-(((furan-2-ylmethyl)((5-methylthiophen-2-yl)methyl)amino)methyl)phenyl)(7-hydroxy-3,4-dihydroisoquinolin-2(1H)-yl)methanone level at 30 mg/kg, sc administered as single dose using MC/EtOH formulation by LC-MS/MS analysis; type: ADME, organism-based; parameters: time < 24 hr, dose 30 mg/kg, route subcutaneous; settings: in vivo
[14] = Plasma concentration in Balb/c mouse at 2 mg/kg, sc administered as single dose using MC/EtOH formulation measured at 1 hr by LC-MS/MS analysis; type: ADME, organism-based; how it was run: as §2
[15] = Plasma concentration in Balb/c mouse at 2 mg/kg, sc administered as single dose using MC/EtOH formulation measured after 7 hrs by LC-MS/MS analysis; type: ADME, organism-based; how it was run: as §2
[16] = Plasma concentration in Balb/c mouse at 30 mg/kg, po administered via gavage as single dose using MC/EtOH formulation measured after 3 hrs by LC-MS/MS analysis; type: ADME, organism-based; how it was run: as §2
[17] = AUC (0 to 24 hrs) in Balb/c mouse at 30 mg/kg, po administered via gavage as single dose using MC/EtOH formulation by LC-MS/MS analysis; type: ADME, organism-based; parameters: time < 24 hr, dose 30 mg/kg, route oral; settings: in vivo; how it was run: as §2
[18] = Plasma concentration in Balb/c mouse at 30 mg/kg, sc administered as single dose using PG/DMSO formulation measured after 7 hrs by LC-MS/MS analysis; type: ADME, organism-based
How it was run: (§5)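 Female Balb/c mice, fasted 8 h, given a single dose in 0.1 mL of PG or sunflower oil holding a final 8% DMSO. Sacrificed under isoflurane at 7 h (2–3 mice/group). Cardiac blood collected into K-EDTA and plasma analysed by LC-MS/MS.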

[19] = AUC (0 to 24 hrs) in Balb/c mouse at 2 mg/kg, sc administered as single dose using MC/EtOH formulation by LC-MS/MS analysis; type: ADME, organism-based; parameters: dose 2 mg/kg, time < 24 hr, route subcutaneous; settings: in vivo; how it was run: as §2
[20] = Plasma concentration in Balb/c mouse at 10 mg/kg, sc administered as single dose using MC/EtOH formulation measured after 12 hrs by LC-MS/MS analysis; type: ADME, organism-based; how it was run: as §2
[21] = Plasma concentration in Balb/c mouse at 30 mg/kg, sc administered as single dose using MC/EtOH formulation measured after 7 hrs by LC-MS/MS analysis; type: ADME, organism-based; how it was run: as §2
[22] = Plasma concentration in Balb/c mouse at 30 mg/kg, po administered via gavage as single dose using SO/DMSO formulation measured after 7 hrs by LC-MS/MS analysis; type: ADME, organism-based; how it was run: as §5

Cc1ccc(CN(Cc2ccc(C(=O)N3CCc4ccc(OS(N)(=O)=O)cc4C3)cc2)Cc2ccco2)s1
Activity [1]: Non-Toxic | Activity [2]: Non-Toxic | concentration at 7 h [3]: 75 ng/mL | concentration at 3 h [4]: 398 ng/mL | concentration at 12 h [5]: 3 ng/mL | Activity (Mus musculus [6]): 71% | inhibition in vivo at 30 mg/kg (Mus musculus [7]): 42% | AUC(0-t) at 24 h [8]: 13500 ng·h/mL | Activity (Mus musculus [9]): 100% | Activity [10]: Non-Toxic | AUC [11]: 10 ng·h/mL | Activity (Mus musculus [12]): Non-Toxic | AUC [13]: 269 ng·h/mL | concentration at 1 h [14]: 681 ng/mL | concentration at 7 h [15]: 1 ng/mL | concentration at 3 h [16]: 19 ng/mL | AUC(0-t) at 24 h [17]: 878 ng·h/mL | concentration at 7 h [18]: 381 ng/mL | AUC(0-t) at 24 h [19]: 1130 ng·h/mL | concentration at 12 h [20]: 4 ng/mL | concentration at 7 h [21]: 530 ng/mL | concentration at 7 h [22]: 49 ng/mL
